Reference: article PMC12056735 (RSC Advances, 2025)
Like-named read-outs stand apart in the source and are kept apart here.

What was measured:
[1] = target: VEGFR-2 (Homo sapiens, UniProt P35968); experiment: biochemical
[2] = system: MCF-7 cells; type: cell-based, human; conditions: cancer cells over normal cells
[3] = system: MDA-MB-231 cells; experiment: Apoptosis analysis, Annexin V-FITC/PI flow cytometry; type: cell-based, human
In short: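 Annexin V-FITC/PI flow cytometry on MDA-MB-231 cells exposed to test compound. Percentages of viable, early apoptotic, late apoptotic and necrotic cells are compared against an untreated control group of the same cells.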

[4] = system: Bcl-2; experiment: ELISA for Bcl-2 in MDA-MB-231 cells; type: cell-based, human
[5] = system: caspase-3; experiment: ELISA for caspase-3 in MDA-MB-231 cells; type: cell-based, human
[6] = Safety assay on normal cells, MTT assay; type: cell-based; conditions: human, WISH cells (normal amnion cell line)
In short: (§1)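 MTT viability assay, run on normal WI-38 and WISH cells in parallel with MDA-MB-231 and MCF-7 breast cancer lines to judge selectivity. A series of test compounds and a reference drug were tested.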

[7] = Safety assay on normal cells, MTT assay; type: cell-based; conditions: human, WI-38 cells (normal lung fibroblast cell line)
In short: as §1

[8] = system: MDA-MB-231 cells; type: cell-based, human; conditions: cancer cells over normal cells
[9] = system: MDA-MB-231 cells; experiment: Cell cycle analysis, flow cytometry; type: cell-based, human; conditions: MDA-MB-231, 4.64 µM 7a, 48 h
[10] = system: Bax; experiment: ELISA for Bax in MDA-MB-231 cells; type: cell-based, human; conditions: MDA-MB-231, 4.64 µM 7a, 72 h
[11] = system: HCT-116; conditions: cited from earlier work
[12] = system: MCF-7; conditions: read-out: IC50 against MCF-7; cited from earlier work
[13] = MDA-MB-231, 4.64 µM 7a, 72 h, ELISA

VEGFR-2, sequence (P35968 20-1356): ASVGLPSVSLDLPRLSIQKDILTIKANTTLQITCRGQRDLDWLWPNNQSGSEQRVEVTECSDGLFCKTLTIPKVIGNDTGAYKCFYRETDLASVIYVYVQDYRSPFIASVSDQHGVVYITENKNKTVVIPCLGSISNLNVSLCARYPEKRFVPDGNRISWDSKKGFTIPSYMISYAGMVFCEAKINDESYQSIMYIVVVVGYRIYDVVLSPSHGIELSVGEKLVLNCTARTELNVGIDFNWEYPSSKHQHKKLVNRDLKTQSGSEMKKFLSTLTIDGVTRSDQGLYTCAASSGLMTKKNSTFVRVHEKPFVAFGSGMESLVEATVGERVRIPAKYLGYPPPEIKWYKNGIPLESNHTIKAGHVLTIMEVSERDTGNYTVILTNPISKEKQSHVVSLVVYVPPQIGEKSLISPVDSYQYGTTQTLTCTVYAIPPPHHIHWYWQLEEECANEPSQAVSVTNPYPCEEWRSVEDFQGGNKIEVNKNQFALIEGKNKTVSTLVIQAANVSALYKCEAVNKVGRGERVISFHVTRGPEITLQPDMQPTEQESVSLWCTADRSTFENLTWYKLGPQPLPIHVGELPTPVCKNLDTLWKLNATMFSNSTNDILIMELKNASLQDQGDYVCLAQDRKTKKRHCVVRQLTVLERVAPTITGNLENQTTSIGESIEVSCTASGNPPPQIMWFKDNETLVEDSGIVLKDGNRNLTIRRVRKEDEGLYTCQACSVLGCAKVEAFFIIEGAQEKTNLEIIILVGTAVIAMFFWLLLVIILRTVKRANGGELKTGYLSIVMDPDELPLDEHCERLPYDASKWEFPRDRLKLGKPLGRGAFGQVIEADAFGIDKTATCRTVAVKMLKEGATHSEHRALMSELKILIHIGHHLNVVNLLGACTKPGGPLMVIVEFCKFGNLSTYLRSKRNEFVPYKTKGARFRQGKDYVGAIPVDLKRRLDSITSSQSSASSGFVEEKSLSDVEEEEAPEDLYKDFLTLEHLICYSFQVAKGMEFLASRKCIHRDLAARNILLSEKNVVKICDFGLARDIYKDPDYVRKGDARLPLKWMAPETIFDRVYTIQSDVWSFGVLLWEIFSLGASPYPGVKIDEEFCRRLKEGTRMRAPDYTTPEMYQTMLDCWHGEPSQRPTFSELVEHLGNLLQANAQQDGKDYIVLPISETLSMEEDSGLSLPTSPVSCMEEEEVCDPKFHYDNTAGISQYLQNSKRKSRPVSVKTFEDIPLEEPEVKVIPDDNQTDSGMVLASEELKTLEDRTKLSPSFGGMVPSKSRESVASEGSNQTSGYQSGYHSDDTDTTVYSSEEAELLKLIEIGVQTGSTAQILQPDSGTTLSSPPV

For CC(=O)c1nn(-c2ccccc2Cl)/c(=N/N=C(\C)c2ccc(NC(=O)c3cccnc3)cc2)s1 [Compound 7a, N-(4-((E)-1-(((Z)-5-Acetyl-3-(2-chlorophenyl)-1,3,4-thiadiazol-2(3H)-ylidene)hydrazono)ethyl)phenyl)nicotinamide], the IC50 [1] was 95 ± 50 nM, the “Selectivity index (SI) for MCF-7” value [2] was 8.14 and the viability at 4.64 µM ([3]; Homo sapiens, MDA-MB-231, 48 h, read-out: Viable cells) was 50%. For the same molecule, the Early apoptosis ([3]; MDA-MB-231, 4.64 µM 7a, 48 h) was 1.06%, the Late apoptosis ([3]; MDA-MB-231, 4.64 µM 7a, 48 h) was 44.01% and the Necrosis ([3]; MDA-MB-231, 4.64 µM 7a, 48 h) was 4.94%. For the same molecule, the Bcl-2 conc. [4, 13] was 1.53, the “Bcl-2 FLD” value ([4]; fold vs control MDA-MB-231 (FLD = 1), downregulated) was 3.68 fold and the Caspase-3 conc. [5, 13] was 441.93. The “Caspase-3 FLD” value ([5]; fold vs control MDA-MB-231 (FLD = 1), upregulated) was 8.2 fold, the IC50 at 24 h [6] was 57.7 ± 3.3 µM and the IC50 at 24 h [7] was 73.6 ± 3.8 µM. For the same molecule, the “Selectivity index (SI) for MDA-MB-231” value [8] was 15.86, the “Cell cycle distribution, G0/G1” value [9] was 33% and the “Cell cycle distribution, G2/M” value [9] was 8%. For the same molecule, the “Cell cycle distribution, S” value [9] was 59% and the Bax conc. [10] was 394.72.

For CNC(=O)c1cc(Oc2ccc(NC(=O)Nc3ccc(Cl)c(C(F)(F)F)c3)cc2)ccn1 [Sorafenib], the IC50 ([11]; read-out: IC50 against HCT-116) is given as 9.3 µM, the IC50 ([11]; read-out: IC50 against HCT-116 cells) is given as 7.28 µM and the IC50 [12] is given as 6.72 µM. For the same molecule, the IC50 at 24 h [6] was 13.4 ± 1.1 µM and the IC50 at 24 h [7] was 10.6 ± 0.8 µM.
